Test results reported in article PMC3607822 (The Journal of General Physiology, 2013).

How the values were obtained:
[1] = biological target: CNGA3 ΔN (2-156) channels (Homo sapiens, UniProt Q16281); assay: Inside-out patch clamp, CNGA3 ΔN; assay type: biochemical
[2] = biological target: CNGA3 ΔN (51-107), 613X channels (Homo sapiens, UniProt Q16281, DEL51-107); assay: Inside-out patch clamp, CNGA3 ΔN; assay type: biochemical
[3] = biological target: CNGA3 N2R-A, 613X channels (Homo sapiens, UniProt Q16281, R101A/R103A); assay: Inside-out patch clamp, CNGA3 N2R-A, 613X; assay type: biochemical
[4] = tested on: PA-LP+RR-QQ CNGA3 channels; assay: Inside-out patch clamp, coexpression of A3 PA-LP with A3 RR-QQ; assay type: biochemical, human; conditions: 1 µM PIP3
GST fusion A3C-635X = GST fusion A3C-635X (Homo sapiens, UniProt Q16281); assay: In vitro PIP3-agarose bead pull-down, A3C-635X; assay type: binding; conditions: PIP3-agarose beads, anti-GST immunoblot; compared with A3C
How it was run: (§1)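 Recombinant GST fusions of channel fragments expressed in E. coli and purified; soluble fraction kept after 20,000 g, 4°C, 30 min. Protein (2 µg/ml) rocked with PIP3- or control agarose beads, 2 h, 4°C, in 10 mM Hepes pH 7.4, 50 mM NaCl, 2 mM EDTA, 0.25% Triton X-100, 0.25% NP-40. Five washes, elution in sample buffer, reducing SDS gel, anti-GST (1:2,000, overnight) immunoblot, chemiluminescence; […].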

[5] = biological target: GST fusion of CNGA3 N-terminal region (A3N, amino acids 1–164) (Homo sapiens, UniProt Q16281); assay: In vitro PIP3-agarose bead pull-down, A3N; assay type: binding; conditions: PIP3-agarose beads, anti-GST immunoblot
How it was run: as §1

A2ΔN+B1 channels = A2ΔN+B1 channels (UniProt Q00195+Q14028, DEL61-90); assay: Inside-out patch clamp, A2ΔN+B1; assay type: biochemical, rat, human; conditions: 1 µM PIP3
How it was run: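 Subunit cRNAs (~20 ng, B in excess over A) injected into stage IV Xenopus oocytes; inside-out patches 2–7 d later, 20–22°C, symmetric 130 mM NaCl, 0.2 mM EDTA, 3 mM Hepes pH 7.2. Heteromer formation checked by 25 µM l-cis-diltiazem with 1 mM cGMP. diC8 phosphoinositides applied intracellularly in phosphatase-inhibitor cocktail. cGMP dose–response at +80 mV, leak-subtracted, Hill fit before/after for K1/2; mean ± SEM.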

[6] = tested on: tandem A3//N7R-A,613X heterodimer channels; assay: Inside-out patch clamp, A3 WT//A3 N7R-A,613X tandem dimers; assay type: biochemical, human; conditions: from K1/2 and h before and after PIP3
[7] = read-out: K1/2 cGMP, +80 mV, no PIPn

| Hill coefficient ([1]; cGMP activation) | EC50 [1, 7] | Hill coefficient ([2]; cGMP activation) | EC50 [2, 7] | Hill coefficient ([3]; cGMP activation) | EC50 [3, 7] | in vitro PIP3 binding (GST fusion A3C-635X) | in vitro PIP3 binding [5] | regulation of K1/2 cGMP by PIP3 (A2ΔN+B1 channels) | Compound | Imax cAMP/cGMP (PIP3/control) [4] | change in the energetics of channel opening produced by PIP3 (ΔΔG) [6] |
| --- | --- | --- | --- | --- | --- | --- | --- | --- | --- | --- | --- |
| 1.77 ± 0.07 (9) | 9.16 ± 0.65 µM | 1.90 ± 0.06 (4) | 11.1 ± 2.28 µM | 1.68 ± 0.03 (4) | 16.1 ± 0.59 µM |  |  |  | Nc1nc2c(ncn2[C@@H]2O[C@@H]3COP(=O)(O)O[C@H]3[C@H]2O)c(=O)[nH]1 [cGMP, cyclic guanosine monophosphate] |  |  |
|  |  |  |  |  |  | attenuated binding to PIP3 beads | able to directly bind PIP3 | insensitive to regulation by PIP3 | phosphatidylinositol (3,4,5)-trisphosphate [PIP3] | 1.67 ± 0.06 | 1.29 ± 0.08 kcal/mol |
